Test results published in ChEMBL document CHEMBL1148764, “CYP2C9 structure-metabolism relationships: optimizing the metabolic stability of COX-2 inhibitors” (J Med Chem, 2007).

Experiments:
CYP2C9 = CYP2C9 (Homo sapiens, UniProt P11712); assay: Metabolic stability in presence of human recombinant CYP2C9 at 1 uM after 30 mins; type: ADME
Summary of the method: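 Recombinant human CYP2C9 (Bactosomes), 5 pmol per reaction, in […] buffer pH 7.4 with 1 mM NADPH. Compound 1 µM, added in acetonitrile (2.5% final). 10 min preincubation at 37 °C, reaction started with NADPH, sampled at 0 and 30 min, stopped with ice-cold acetonitrile. Parent remaining quantified by LC/MS/MS as % metabolized. Run in duplicate.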

[1] = biological target: Prostaglandin G/H synthase 1 (Homo sapiens) (UniProt P23219); conditions: at 100 µM;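 note: recombinant human COX-1 enzyme, activity read out as PGE2 production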
[2] = biological target: T1, Prostaglandin G/H synthase 2 (Homo sapiens) (UniProt P35354); conditions: at 100 µM;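 note: recombinant enzyme assay, activity read out as PGE2 generation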
T1 sequence (whole entry): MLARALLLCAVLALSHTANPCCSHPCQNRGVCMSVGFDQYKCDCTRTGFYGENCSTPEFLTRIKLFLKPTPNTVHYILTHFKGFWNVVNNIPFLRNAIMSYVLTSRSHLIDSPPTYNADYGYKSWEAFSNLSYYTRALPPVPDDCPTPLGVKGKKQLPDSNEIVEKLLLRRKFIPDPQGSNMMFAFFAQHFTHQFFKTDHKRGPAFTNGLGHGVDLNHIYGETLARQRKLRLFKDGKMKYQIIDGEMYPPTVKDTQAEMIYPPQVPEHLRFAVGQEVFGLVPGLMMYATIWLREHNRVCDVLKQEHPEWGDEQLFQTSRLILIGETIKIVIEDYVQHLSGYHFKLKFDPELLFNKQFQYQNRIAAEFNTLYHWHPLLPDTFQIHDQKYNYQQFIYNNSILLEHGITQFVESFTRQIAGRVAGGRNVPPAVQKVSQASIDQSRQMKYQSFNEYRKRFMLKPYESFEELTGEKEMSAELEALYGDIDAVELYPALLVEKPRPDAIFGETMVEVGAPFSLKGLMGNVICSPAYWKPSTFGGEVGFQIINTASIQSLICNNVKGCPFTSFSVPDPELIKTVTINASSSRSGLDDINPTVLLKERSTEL

CYP2C9, sequence (P11712 whole entry): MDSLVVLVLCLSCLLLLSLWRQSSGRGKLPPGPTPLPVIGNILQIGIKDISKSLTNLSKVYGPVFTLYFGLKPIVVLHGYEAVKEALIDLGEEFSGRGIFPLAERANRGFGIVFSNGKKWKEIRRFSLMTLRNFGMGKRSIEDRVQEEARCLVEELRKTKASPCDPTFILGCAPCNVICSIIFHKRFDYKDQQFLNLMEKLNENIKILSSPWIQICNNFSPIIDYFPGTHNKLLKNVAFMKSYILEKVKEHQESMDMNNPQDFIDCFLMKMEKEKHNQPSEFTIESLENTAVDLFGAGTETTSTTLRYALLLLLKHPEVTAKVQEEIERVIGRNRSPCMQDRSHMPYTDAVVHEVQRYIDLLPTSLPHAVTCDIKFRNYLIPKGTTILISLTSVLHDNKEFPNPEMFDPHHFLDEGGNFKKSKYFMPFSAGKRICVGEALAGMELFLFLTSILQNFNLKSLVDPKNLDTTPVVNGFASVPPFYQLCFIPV
Prostaglandin G/H synthase 1 (Homo sapiens), sequence (P23219 whole entry): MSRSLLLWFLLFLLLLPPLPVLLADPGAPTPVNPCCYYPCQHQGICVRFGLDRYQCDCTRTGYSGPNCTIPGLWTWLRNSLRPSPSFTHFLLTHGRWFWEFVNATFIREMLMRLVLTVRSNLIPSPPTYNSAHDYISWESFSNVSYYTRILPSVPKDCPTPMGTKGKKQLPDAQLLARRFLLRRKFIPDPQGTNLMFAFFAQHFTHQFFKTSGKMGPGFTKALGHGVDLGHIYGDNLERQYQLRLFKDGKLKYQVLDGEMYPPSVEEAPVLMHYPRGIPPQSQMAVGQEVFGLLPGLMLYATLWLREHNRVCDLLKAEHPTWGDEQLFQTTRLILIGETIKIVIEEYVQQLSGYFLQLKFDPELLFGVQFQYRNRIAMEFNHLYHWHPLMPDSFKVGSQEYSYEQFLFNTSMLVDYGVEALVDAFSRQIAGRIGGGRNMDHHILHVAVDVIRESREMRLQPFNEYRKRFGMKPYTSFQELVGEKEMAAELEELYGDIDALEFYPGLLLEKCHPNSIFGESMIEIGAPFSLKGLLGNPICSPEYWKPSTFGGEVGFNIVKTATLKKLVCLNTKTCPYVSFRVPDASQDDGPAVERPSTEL

metabolized at 0.5 h, 1 µM (CYP2C9) [%] | inhibition [1] [%] | inhibition [2] [%] | Compound
0 |  |  | NS(=O)(=O)c1ccc(-n2nc(C(F)(F)F)cc2-c2ccc(C(F)(F)F)cc2)cc1
2 | 55 | 96 | CCOC(=O)c1ccc(-n2nc(C(F)(F)F)cc2-c2ccc(C(F)(F)F)cc2)cc1
29 | 67 | 26 | Cc1ccc(-c2cc(C(F)(F)F)nn2-c2ccc(C(=O)O)cc2)cc1
29 | 28 | 6 | O=C(O)c1ccc(-n2nc(C(F)(F)F)cc2-c2ccc(C(F)(F)F)cc2)cc1
88 | 55 | 87 | CCOC(=O)c1ccc(-n2nc(C(F)(F)F)cc2-c2ccc(C)cc2)cc1
4 | 96 | 93 | O=C(O)Cc1ccc(-n2nc(C(F)(F)F)cc2-c2ccc(C(F)(F)F)cc2)cc1
10 | 88 | 95 | Cc1ccc(-c2cc(C(F)(F)F)nn2-c2ccc(CC(=O)O)cc2)cc1

Further lines, the compound ahead of its results:

Compound | metabolized at 0.5 h, 1 µM (CYP2C9) [%] | inhibition [1] [%] | inhibition [2] [%]
Cc1ccc(-c2cc(C(=O)O)nn2-c2ccc(S(N)(=O)=O)cc2)cc1 | 61 | 66 | 43
Cc1ccc(-c2cc(C(F)(F)F)nn2-c2ccc([S+](C)[O-])cc2)cc1 (stereo unspecified) | 48 | 82 | 99
Cc1ccc(-c2cc(-c3ccccc3)nn2-c2ccc(S(N)(=O)=O)cc2)cc1 | 49 | 100 | 92
Cc1ccc(-c2cc(C(F)(F)F)nn2-c2ccc(C)cc2)cc1 | 30 |  | 
Cc1ccc(-c2cc(C(F)(F)F)nn2-c2ccc(S(C)(=O)=O)cc2)cc1 | 81 | 99 | 92
Cc1ccc(-c2cc(C(F)(F)F)nn2-c2ccc(S(N)(=O)=O)cc2)cc1 [CELECOXIB] | 94 |  | 
CSc1ccc(-n2nc(C(F)(F)F)cc2-c2ccc(C)cc2)cc1 | 87 | 95 | 99
